ChEMBL document CHEMBL4613279, “Synthesis, Cytotoxicity Evaluation, and Computational Insights of Novel 1,4-Diazepane-Based Sigma Ligands” (ACS Med Chem Lett, 2020)
Values after ≈ are worked out from the molar mass of the structure shown.

How the values were obtained:
[1] = target: Glutamate receptor ionotropic, NMDA 2B (Homo sapiens) (UniProt Q13224); assay: Displacement of [3H]ifenprodil from GluN2B (unknown origin) expressed in mouse L(tk-) cell membranes co-expressing GluN1a at 1 uM incubated for 120 mins by scintillation counting method relative to control
Chain of Glutamate receptor ionotropic, NMDA 2B (Homo sapiens) (Q13224 27-1484 limits assumed): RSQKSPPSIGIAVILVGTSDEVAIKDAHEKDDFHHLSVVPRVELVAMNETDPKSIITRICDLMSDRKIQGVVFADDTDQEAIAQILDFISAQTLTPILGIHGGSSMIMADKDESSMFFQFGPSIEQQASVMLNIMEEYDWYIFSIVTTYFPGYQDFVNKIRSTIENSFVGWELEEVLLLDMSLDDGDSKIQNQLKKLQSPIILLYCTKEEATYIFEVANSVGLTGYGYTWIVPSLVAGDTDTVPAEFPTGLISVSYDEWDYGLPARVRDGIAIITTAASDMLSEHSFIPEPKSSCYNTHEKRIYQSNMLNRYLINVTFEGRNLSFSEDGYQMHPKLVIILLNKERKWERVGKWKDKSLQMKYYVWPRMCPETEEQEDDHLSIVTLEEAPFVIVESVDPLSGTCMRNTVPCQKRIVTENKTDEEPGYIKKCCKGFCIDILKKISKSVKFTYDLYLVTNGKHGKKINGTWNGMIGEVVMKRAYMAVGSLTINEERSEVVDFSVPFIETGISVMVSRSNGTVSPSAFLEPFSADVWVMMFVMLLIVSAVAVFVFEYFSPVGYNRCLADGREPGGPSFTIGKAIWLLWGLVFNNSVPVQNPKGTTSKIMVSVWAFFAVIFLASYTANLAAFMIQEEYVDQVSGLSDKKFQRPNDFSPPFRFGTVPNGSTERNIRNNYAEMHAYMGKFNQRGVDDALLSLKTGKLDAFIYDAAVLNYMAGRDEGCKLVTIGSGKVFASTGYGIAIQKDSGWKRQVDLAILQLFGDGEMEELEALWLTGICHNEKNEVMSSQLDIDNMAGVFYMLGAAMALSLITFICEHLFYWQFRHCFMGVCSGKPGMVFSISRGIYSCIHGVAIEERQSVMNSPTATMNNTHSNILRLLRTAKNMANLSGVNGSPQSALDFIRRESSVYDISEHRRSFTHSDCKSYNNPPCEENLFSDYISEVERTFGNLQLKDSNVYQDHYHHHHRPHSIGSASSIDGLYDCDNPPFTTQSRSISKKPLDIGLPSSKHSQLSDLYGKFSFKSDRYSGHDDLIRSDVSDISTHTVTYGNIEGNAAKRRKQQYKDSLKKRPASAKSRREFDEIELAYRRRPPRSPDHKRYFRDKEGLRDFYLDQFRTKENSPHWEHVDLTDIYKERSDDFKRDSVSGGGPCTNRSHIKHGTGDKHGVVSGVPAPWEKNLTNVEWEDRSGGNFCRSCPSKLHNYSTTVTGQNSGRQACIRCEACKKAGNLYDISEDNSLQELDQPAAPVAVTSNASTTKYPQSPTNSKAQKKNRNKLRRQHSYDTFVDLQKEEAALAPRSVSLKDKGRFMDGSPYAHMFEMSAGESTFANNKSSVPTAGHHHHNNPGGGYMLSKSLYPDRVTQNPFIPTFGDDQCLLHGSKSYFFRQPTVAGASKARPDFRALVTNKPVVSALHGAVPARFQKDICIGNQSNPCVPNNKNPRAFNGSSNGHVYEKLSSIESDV

[2] = target: Sigma non-opioid intracellular receptor 1 (Cavia porcellus, UniProt Q60492); assay: Displacement of [3H]-(+)pentazocine from sigma-1 receptor in guinea pig brain membranes after 120 mins by scintillation counting method; assay type: cell membranes, Membrane
Chain of Sigma non-opioid intracellular receptor 1 (Q60492 whole entry): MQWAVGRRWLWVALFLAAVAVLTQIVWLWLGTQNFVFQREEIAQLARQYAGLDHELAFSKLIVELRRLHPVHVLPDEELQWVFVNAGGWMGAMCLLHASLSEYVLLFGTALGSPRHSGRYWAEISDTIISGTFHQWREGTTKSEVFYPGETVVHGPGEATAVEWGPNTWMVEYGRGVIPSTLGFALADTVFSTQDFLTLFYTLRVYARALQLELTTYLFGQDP

[3] = target: T1, Sigma intracellular receptor 2 (Rattus norvegicus, UniProt Q5U3Y7); assay: Displacement of [3H]-Di-o-tolylguanidine from sigma-2 receptor in rat liver membranes after 120 mins by scintillation counting method; assay type: cell membranes, Membrane
T1 sequence (Q5U3Y7 whole entry): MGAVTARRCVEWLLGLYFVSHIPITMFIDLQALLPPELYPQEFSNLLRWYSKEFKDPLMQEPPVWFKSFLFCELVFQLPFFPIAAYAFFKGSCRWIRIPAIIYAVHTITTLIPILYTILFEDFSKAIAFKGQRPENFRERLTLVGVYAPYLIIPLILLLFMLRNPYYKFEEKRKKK

[4] = Antioxidant activity assessed as ABTS radical scavenging activity incubated for 40 mins; assay type: functional
[5] = Antioxidant activity in pH 7.4 PBS assessed as H2O2 radical scavenging activity; assay type: functional
[6] = Cytotoxicity against human PANC1 cells assessed as cell viability at 50 uM after 48 hrs by MTT assay relative to control; assay type: cell-based; settings: PANC-1 cells, read-out: Activity
How it was run: (§1)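 Viability of human pancreatic carcinoma PANC1 and neuroblastoma SH-SY5Y cells, both chosen for high σ1R expression, measured by MTT assay across several test concentrations; viability expressed as percent.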

[7] = target: Glutamate receptor ionotropic, NMDA 2B (Homo sapiens, UniProt Q05586+Q13224); assay: Displacement of [3H]ifenprodil from GluN2B (unknown origin) expressed in mouse L(tk-) cell membranes co-expressing GluN1a incubated for 120 mins by scintillation counting method
Chain of Glutamate receptor ionotropic, NMDA 2B (Q13224 whole entry, one chain of several): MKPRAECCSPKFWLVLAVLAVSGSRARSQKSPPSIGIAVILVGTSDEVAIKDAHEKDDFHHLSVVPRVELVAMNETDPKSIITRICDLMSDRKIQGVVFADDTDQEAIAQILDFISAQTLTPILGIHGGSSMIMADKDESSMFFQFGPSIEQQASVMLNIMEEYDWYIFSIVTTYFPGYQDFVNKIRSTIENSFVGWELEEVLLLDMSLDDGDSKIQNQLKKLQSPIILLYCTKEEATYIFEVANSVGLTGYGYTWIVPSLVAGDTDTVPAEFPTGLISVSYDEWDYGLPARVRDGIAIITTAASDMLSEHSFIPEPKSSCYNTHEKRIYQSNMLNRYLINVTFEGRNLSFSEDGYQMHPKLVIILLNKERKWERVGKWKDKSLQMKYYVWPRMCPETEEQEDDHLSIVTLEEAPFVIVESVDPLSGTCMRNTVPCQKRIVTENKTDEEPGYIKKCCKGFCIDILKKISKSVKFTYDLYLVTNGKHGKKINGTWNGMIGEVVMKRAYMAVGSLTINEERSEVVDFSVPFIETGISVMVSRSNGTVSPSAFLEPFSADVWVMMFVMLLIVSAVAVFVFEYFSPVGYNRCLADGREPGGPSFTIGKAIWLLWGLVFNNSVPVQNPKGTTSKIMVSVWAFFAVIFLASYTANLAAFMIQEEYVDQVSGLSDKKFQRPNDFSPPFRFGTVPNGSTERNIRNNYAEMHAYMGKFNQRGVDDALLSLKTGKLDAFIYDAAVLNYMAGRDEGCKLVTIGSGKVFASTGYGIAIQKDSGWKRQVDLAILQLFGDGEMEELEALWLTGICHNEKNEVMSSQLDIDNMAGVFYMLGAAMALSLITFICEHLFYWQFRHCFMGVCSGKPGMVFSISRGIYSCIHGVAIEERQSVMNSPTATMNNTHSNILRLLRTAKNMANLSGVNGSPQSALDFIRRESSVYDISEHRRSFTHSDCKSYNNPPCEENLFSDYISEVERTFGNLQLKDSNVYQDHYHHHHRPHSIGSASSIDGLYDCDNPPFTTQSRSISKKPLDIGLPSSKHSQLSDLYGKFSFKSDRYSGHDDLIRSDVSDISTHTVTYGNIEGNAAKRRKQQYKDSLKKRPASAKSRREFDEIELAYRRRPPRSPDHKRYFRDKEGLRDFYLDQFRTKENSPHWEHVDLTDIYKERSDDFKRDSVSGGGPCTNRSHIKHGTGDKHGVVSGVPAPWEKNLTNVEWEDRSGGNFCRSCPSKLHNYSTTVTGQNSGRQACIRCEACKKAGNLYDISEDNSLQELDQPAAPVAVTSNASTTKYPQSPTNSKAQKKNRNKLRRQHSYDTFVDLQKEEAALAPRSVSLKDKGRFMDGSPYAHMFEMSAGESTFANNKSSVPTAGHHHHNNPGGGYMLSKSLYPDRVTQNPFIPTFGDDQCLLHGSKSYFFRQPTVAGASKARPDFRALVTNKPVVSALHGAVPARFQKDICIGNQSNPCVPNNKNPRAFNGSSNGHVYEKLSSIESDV

[8] = Cytotoxicity against human PANC1 cells assessed as cell viability at 100 uM after 48 hrs by MTT assay relative to control; assay type: cell-based; settings: PANC-1 cells, read-out: Activity; how it was run: as §1
[9] = Cytotoxicity against human SH-SY5Y cells assessed as cell viability at 100 uM after 48 hrs by MTT assay relative to control; assay type: cell-based; settings: read-out: Activity; how it was run: as §1
[10] = Cytotoxicity against human SH-SY5Y cells assessed as cell viability at 50 uM after 48 hrs by MTT assay relative to control; assay type: cell-based; settings: read-out: Activity; how it was run: as §1
[11] = target: T2, Sigma intracellular receptor 2 (Rattus norvegicus) (UniProt Q5U3Y7); assay: Displacement of [3H]-Di-o-tolylguanidine from sigma-2 receptor in rat liver membranes at 1 uM after 120 mins by scintillation counting method relative to control; assay type: cell membranes; settings: Membrane
T2 sequence (whole entry): T1 sequence (Q5U3Y7 whole entry)

SH-SY5Y = assay: Cytotoxicity against human SH-SY5Y cells at 12.5 to 100 uM after 48 hrs by MTT assay; assay type: cell-based; how it was run: as §1
PANC-1 = assay: Cytotoxicity against human PANC1 cells at 12.5 to 100 uM after 48 hrs by MTT assay; assay type: cell-based; settings: panc-1, 48 h; how it was run: as §1

| inhibition [1] | Ki [2] | Ki [3] | IC50 [4] | IC50 [5] | Ki [7] | Structure (SMILES) | also measured |
| --- | --- | --- | --- | --- | --- | --- | --- |
| 0% | 147 nM | 297 nM |  |  |  | O=C(c1cccs1)N1CCCN(Cc2ccccc2)CC1 |  |
|  |  |  | 18.73 µg/mL (≈ 74.8 µM) | 20.38 µg/mL (≈ 81.4 µM) |  | Cc1c(C)c2c(c(C)c1O)CCC(C)(C(=O)O)O2 (stereo unspecified) [TROLOX] |  |
|  | 8 nM | 47 nM | 12.71 µg/mL (≈ 38 µM) | 15.89 µg/mL (≈ 47.5 µM) | 1600 nM | O=C(c1cc2ccccc2o1)N1CCCN(Cc2ccccc2)CC1 | viability at 48 h, 50 µM [6]: 196%; viability at 48 h, 100 µM [8]: 127%; viability at 48 h, 100 µM [9]: 98%; viability at 48 h, 50 µM [10]: 127% |
| 0% | 116 nM |  |  |  |  | O=C(c1ccccc1)N1CCCN(Cc2ccccc2)CC1 | inhibition [11]: 0% |
|  | 254 nM | 2000 nM |  |  | 116 nM | Cc1ccc(CN2CCCN(C(=O)c3ccncc3)CC2)c(C)c1 |  |
|  | 70 nM | 102 nM |  |  | 79 nM | Cc1ccc(CN2CCCN(C(=O)c3cccc4ccccc34)CC2)c(C)c1 |  |
|  |  |  | 12.75 µg/mL (≈ 72.4 µM) | 19.27 µg/mL (≈ 109 µM) |  | O=C1O[C@H]([C@@H](O)CO)C(O)=C1O [ASCORBIC ACID] |  |
| 0% | 690 nM | 3900 nM |  |  |  | Cc1ccc(CN2CCCN(C(=O)c3ccco3)CC2)c(C)c1 |  |
| 9% | 41 nM | 187 nM |  |  |  | O=C(c1cccc2ccccc12)N1CCCN(Cc2ccccc2)CC1 |  |
|  | 849 nM | 3900 nM |  |  | 294 nM | Cc1ccc(CN2CCCN(C(=O)c3ccccc3)CC2)c(C)c1 |  |
| 0% | 267 nM | 495 nM |  |  |  | O=C(c1ccncc1)N1CCCN(Cc2ccccc2)CC1 |  |
|  | 29 nM | 35 nM | 9.43 µg/mL (≈ 25.2 µM) | 17.44 µg/mL (≈ 46.7 µM) | 108 nM | Cc1ccc(CN2CCCN(C(=O)c3ccc4ccccc4n3)CC2)c(C)c1 | viability at 48 h, 100 µM [8]: 51% |
| 3% | 336 nM | 1800 nM |  |  |  | Cc1ccc(CN2CCCN(C(=O)c3cccs3)CC2)c(C)c1 |  |
|  | 19 nM | 47 nM | 14.26 µg/mL (≈ 41.3 µM) | 20.35 µg/mL (≈ 58.9 µM) | 1500 nM | O=C(c1ccc2ccccc2n1)N1CCCN(Cc2ccccc2)CC1 |  |
|  | 20 nM | 28 nM | 10.05 µg/mL (≈ 27.7 µM) | 18.56 µg/mL (≈ 51.2 µM) | 59 nM | Cc1ccc(CN2CCCN(C(=O)c3cc4ccccc4o3)CC2)c(C)c1 | Activity (SH-SY5Y): Non-Toxic; Activity (PANC-1): Non-Toxic |
| 1% | 333 nM | 560 nM |  |  |  | O=C(c1ccco1)N1CCCN(Cc2ccccc2)CC1 |  |
